Assay [1] deals with Ubiquitin carboxyl-terminal hydrolase isozyme L1 (Homo sapiens) (UniProt P09936). Description: Inhibition of UCH-L1 (unknown origin) at 20 uM.
For assay [2], the target named is T1, Ubiquitin carboxyl-terminal hydrolase isozyme L5 (Homo sapiens) (UniProt Q9Y5K5).
T1 sequence (whole entry): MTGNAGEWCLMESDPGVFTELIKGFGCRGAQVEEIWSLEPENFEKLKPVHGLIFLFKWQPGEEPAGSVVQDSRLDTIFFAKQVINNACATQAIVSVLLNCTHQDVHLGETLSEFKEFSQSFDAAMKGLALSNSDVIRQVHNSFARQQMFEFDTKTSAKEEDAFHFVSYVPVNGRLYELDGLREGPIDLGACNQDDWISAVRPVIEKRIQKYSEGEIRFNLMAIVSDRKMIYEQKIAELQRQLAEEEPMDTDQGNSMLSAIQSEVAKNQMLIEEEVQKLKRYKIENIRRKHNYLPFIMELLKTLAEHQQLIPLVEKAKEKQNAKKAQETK
Description: Inhibition of UCH-L5 (unknown origin) at 20 uM.

Assay [3] deals with Ubiquitin carboxyl-terminal hydrolase 11 (Homo sapiens) (UniProt P51784). Description: Inhibition of USP11 (unknown origin) at 20 uM.
Chain of Ubiquitin carboxyl-terminal hydrolase 11 (Homo sapiens) (P51784 whole entry): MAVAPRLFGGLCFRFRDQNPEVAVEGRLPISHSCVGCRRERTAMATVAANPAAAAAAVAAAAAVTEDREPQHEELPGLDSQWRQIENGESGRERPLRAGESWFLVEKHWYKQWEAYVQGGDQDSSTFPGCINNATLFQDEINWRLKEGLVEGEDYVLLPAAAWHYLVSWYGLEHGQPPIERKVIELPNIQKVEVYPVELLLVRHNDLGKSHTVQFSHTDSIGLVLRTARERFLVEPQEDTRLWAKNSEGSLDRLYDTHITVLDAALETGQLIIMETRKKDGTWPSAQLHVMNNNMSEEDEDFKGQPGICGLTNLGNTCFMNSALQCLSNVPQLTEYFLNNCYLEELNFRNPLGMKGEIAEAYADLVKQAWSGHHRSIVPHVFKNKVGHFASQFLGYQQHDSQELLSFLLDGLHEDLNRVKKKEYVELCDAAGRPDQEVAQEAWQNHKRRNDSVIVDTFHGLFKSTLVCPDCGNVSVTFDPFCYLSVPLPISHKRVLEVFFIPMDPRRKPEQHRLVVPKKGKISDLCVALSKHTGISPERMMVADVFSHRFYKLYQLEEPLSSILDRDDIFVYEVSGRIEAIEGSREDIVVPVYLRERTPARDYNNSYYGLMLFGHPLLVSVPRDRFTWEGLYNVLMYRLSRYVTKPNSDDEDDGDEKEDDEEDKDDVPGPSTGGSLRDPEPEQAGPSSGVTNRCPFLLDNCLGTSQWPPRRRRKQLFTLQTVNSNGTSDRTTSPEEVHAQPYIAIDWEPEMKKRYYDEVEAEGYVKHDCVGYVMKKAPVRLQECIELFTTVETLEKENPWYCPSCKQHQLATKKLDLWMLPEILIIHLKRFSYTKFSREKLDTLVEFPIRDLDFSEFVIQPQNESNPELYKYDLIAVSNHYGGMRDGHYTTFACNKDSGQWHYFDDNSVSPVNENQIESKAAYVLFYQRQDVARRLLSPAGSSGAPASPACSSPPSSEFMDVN
Assay [4] has as its target T2, Ubiquitin carboxyl-terminal hydrolase 2 (Homo sapiens) (UniProt O75604).
T2 sequence (whole entry): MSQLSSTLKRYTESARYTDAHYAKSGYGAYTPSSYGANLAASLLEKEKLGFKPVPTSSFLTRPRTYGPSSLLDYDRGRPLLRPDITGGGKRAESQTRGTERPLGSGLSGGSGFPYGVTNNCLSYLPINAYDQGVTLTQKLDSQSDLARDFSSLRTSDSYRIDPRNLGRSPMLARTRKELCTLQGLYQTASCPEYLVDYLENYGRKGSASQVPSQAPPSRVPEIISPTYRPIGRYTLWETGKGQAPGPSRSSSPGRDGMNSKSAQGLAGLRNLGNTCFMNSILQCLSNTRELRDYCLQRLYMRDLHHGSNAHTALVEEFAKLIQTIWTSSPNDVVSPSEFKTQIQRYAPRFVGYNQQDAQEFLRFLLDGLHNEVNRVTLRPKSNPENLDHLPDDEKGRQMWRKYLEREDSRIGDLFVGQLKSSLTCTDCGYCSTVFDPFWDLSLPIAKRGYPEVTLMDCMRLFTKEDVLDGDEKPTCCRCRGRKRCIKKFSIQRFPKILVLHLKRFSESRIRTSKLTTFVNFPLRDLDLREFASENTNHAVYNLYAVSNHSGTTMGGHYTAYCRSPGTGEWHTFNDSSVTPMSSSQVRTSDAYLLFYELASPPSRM
Description: Inhibition of USP2 (unknown origin) at 20 uM.

For assay [5], the target named is T3, Ubiquitin carboxyl-terminal hydrolase 25 (Homo sapiens) (UniProt Q9UHP3).
T3 sequence (whole entry): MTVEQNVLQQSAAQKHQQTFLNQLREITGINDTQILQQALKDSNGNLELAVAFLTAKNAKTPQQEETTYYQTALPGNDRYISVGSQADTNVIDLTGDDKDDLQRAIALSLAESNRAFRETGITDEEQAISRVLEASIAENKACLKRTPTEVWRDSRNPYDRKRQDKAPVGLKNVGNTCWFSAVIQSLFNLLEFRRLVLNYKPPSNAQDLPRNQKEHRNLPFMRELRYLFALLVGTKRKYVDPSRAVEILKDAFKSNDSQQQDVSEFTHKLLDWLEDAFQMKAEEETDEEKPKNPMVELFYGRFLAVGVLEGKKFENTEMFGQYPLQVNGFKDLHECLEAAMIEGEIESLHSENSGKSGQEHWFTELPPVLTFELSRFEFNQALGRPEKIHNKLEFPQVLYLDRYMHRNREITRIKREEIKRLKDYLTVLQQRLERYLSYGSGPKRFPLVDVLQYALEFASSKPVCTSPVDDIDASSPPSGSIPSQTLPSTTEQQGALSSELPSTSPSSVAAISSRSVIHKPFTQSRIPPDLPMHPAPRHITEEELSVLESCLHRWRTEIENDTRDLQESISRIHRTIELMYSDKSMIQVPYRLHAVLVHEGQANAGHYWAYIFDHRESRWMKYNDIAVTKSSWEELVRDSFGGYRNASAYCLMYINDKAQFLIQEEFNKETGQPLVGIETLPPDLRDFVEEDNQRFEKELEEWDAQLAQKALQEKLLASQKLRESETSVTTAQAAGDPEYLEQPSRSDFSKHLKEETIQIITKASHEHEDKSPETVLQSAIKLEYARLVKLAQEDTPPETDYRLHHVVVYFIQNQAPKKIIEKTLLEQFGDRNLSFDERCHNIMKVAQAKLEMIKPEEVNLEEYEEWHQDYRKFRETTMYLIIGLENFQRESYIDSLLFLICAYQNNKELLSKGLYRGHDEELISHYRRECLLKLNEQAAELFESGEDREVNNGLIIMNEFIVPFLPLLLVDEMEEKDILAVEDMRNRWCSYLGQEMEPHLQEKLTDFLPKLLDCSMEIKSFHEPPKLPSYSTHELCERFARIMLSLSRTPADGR
Description: Inhibition of USP25 (unknown origin) at 20 uM.

Assay [6] deals with T4, Ubiquitin carboxyl-terminal hydrolase 28 (Homo sapiens) (UniProt Q96RU2).
T4 sequence (whole entry): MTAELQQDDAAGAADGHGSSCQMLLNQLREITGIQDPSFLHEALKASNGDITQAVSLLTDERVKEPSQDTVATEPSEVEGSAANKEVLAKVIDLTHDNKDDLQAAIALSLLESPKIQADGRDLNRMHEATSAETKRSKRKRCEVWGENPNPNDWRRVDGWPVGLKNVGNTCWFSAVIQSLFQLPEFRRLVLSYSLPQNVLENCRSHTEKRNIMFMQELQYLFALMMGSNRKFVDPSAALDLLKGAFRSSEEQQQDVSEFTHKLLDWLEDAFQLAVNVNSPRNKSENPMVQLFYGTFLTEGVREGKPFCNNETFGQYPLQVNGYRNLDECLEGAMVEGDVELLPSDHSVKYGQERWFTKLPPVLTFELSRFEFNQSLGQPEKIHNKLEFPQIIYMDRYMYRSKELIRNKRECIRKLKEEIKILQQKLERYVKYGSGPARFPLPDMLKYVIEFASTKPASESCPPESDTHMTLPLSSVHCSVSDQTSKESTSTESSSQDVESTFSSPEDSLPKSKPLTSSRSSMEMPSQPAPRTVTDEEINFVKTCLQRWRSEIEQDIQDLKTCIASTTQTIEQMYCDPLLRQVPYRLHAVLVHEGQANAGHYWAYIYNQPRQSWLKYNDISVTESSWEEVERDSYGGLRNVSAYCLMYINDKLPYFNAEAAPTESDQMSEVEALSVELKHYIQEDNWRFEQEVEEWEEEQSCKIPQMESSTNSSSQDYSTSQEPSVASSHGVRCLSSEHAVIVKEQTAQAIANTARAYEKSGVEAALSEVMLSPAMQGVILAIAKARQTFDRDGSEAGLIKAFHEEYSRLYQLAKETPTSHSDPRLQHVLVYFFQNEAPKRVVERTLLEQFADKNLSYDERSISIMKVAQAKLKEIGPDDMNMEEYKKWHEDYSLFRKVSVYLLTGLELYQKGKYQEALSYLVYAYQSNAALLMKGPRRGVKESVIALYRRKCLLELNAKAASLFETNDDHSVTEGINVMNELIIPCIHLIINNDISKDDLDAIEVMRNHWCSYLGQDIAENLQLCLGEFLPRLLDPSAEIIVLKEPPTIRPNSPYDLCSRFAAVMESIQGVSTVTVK
Description: Inhibition of USP28 (unknown origin) at 20 uM.

The next assay has as its system LNCaP. Description: Antiproliferative activity against human LNCaP cells assessed as reduction in cell viability incubated for 6 days by cell-titer glo assay. The settings on record: 144 h. Format: functional, cell-based. The method in brief:
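LNCaP seeded at 2500 cells/well in 96-well plates, treated 24 h later with a range of compound concentrations for 6 days. Viability by CellTiter-Glo; IC50 from curve fitting.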

The next assay has as its system RS4-11. Description: Antiproliferative activity against human RS4-11 cells assessed as reduction in cell viability incubated for 3 days by cell-titer glo assay. Format: functional, cell-based. The note with it: RS4-11, 72 h. A digest of the protocol: (§1)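 Cells seeded in 96-well plates (RS4;11 5000 cells/well; HCT-116, Huh7, K562, NB4 2000 cells/well), dosed after 24 h with a range of compound concentrations for 3 days. Viability read by CellTiter-Glo luminescence; IC50 from curve fitting.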

A further assay relates to HCT-116. Description: Antiproliferative activity against human HCT-116 cells assessed as reduction in cell viability incubated for 3 days by cell-titer glo assay. Format: functional, cell-based. The settings on record: HCT-116, 72 h. The method in brief:
as §1

The subject of another assay is NB-4. Description: Antiproliferative activity against human NB-4 cells assessed as reduction in cell viability incubated for 3 days by cell-titer glo assay. The note with it: NB-4, 72 h. Format: functional, cell-based. A digest of the protocol: as §1
Assay [7] in a line: Antiproliferative activity against human K562 cells assessed as reduction in cell viability incubated for 3 days by cell-titer glo assay. It is filed as functional, cell-based. The settings on record: K562, 72 h. A digest of the protocol: as §1
The test system of a further assay is Huh-7. Description: Antiproliferative activity against human HuH-7 cells assessed as reduction in cell viability incubated for 3 days by cell-titer glo assay. It is filed as functional, cell-based. The settings on record: Huh-7, 72 h. A digest of the protocol:
as §1

Activity calls are given as the source filed them. The calls are words filed in the database; no cut-off is given here. Bounds are passed on as bounds.

Chain of Ubiquitin carboxyl-terminal hydrolase isozyme L1 (Homo sapiens) (P09936 whole entry, looked up): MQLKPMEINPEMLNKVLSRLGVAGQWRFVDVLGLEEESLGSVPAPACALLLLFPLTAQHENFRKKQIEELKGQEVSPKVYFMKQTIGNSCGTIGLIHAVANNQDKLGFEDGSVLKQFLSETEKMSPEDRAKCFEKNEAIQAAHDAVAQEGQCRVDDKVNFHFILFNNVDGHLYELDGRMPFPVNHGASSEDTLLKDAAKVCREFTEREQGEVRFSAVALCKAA

Turning to `C[C@H](CC(=O)N1CCC(O)(Cn2cnc3c(-c4ccc(CN)cc4)n(C)nc3c2=O)CC1)c1ccccc1`, the inhibition result in assay [1], in [2], in assay [3], in assay [4], in [5] and in [6] was “inactive” each time. Further, the IC50 (in general, the concentration that inhibits the measured activity by half) with LNCaP is 0.0201 µM; with RS4-11, 0.0069 µM; in the assay on HCT-116 it was over 50 µM; with NB-4 it was over 50 µM; in assay [7], 24.1 µM; in the assay with Huh-7, 10.7 µM.

The record behind these values is ChEMBL document CHEMBL4680269, “N-benzylpiperidinol derivatives as novel USP7 inhibitors: Structure-activity relationships and X-ray crystallographic studies” (Eur J Med Chem, 2020).
